# High-throughput results deposited in PubChem by The Scripps Research Institute Molecular Screening Center.
# Shown are actives, neighbours in structure and some others; about 2.1% of the full set was active somewhere.
# bovine MsrA act: activates bovine MsrA enzyme | purified bovine MsrA, absorbance read-out | activation, % at 10.6 µM | 360,000 tested, 0.3% active | AID 602163; in the data active = activation above about 7.5%;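 note: 0% = vehicle and 100% = reference activator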
# PKA-R2B activ: PKA-R2B complex activation. PKA-R2B holoenzyme dissociation, Cy5-IP20 fluorescence polarization; R2B truncated from residue 108, S112A mutant; 0% DMSO only, 100% 113 µM cGMP. activation, % at 11.4 µM. 340,000 tested, 0.079% active. AID 504700;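 active = activation above a cutoff set at the mean over all compounds plus 3 SD, cut at about 18% in these data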;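 note: higher means more holoenzyme dissociation and a rise in polarization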
# IMP-1 inh-1: inhibitors of Pseudomonas aeruginosa IMP-1 metallo-beta-lactamase; purified IMP-1, nitrocefin hydrolysis, epi-absorbance fluorescence; inhibition, % at 5.6 µM; 290,000 tested, 0.45% active;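 active = inhibition above the mean plus 3 SD of all compounds in the same screening run, cut at about 4.5% in these data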;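 note: 0% = IMP-1 with DMSO and 100% = DMSO wells lacking enzyme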
#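 System: purified IMP-1; amount: IMP-1 0.2 nM before substrate addition; compound: single dose, 5.6 µM; times: 25 °C, 15 min preincubation, 25 min reaction; signal: Epi-absorbance via hydrolysed-nitrocefin quenching of white-plate fluorescence, 480/530 nm, EDTA stop; benchmarks: DMSO with and without IMP-1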
# PKA-R1A act: PKA-R1A complex activation. 340,000 tested, 0.083% active. AID 504707. PKA-R1A dissociation, Cy5-IP20 fluorescence polarization; scaled: DMSO 0%, 113 µM cGMP 100%. P00514+P68181. activation, % at 11.4 µM;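 active = percent activation above the mean of all tested compounds plus 3 SD, cut at about 19% in these data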;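 note: higher means more PKAc released from R1A so a rise in polarization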
# VIM-2 inh: inhibitors of Pseudomonas aeruginosa VIM-2 metallo-beta-lactamase. purified VIM-2, nitrocefin hydrolysis, epi-absorbance fluorescence. inhibition, % at 5.6 µM. 290,000 tested, 0.89% active;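 active = inhibition above the mean of all tested compounds plus 3 SD, cutoff set per screening run, cut at about 7.5% in these data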;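 note: red hydrolysis product quenches plate fluorescence so inhibitors raise well fluorescence; 0% = enzyme with DMSO and 100% = DMSO without enzyme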
# MsrA inh: bovine MsrA inhibition. 360,000 tested, 0.75% active. AID 651718. purified bovine MsrA, absorbance read-out. inhibition, % at 15.5 µM; in the data active = inhibition above about 4.5%;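 note: 0% = vehicle wells with enzyme and 100% = reference inhibitor wells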
# IMP-1 inh-2: IMP-1 inhibition, counter-screen for VIM-2 inhibitors | shares compounds with VIM-2 inh | purified IMP-1, nitrocefin hydrolysis, epi-absorbance fluorescence | inhibition, % at 5.6 µM | 1,300 tested, under 10 active | AID 1856; call rule not given here;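 note: 0% = enzyme with vehicle and 100% = vehicle without enzyme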
# VIM-2 FRET ctr: inhibits VIM-2 in FRET assay to exclude epi-absorbance artifacts | shares compounds with VIM-2 inh | purified VIM-2, CCF2 FRET substrate hydrolysis | inhibition, % at 5.6 µM | 1,300 tested, 23% active | AID 1857;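 active = inhibition above the mean of all tested compounds plus 3 SD, cut at about 19% in these data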;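 note: 0% = VIM-2 plus DMSO and 100% = no enzyme wells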
# TEM-1 inh: TEM-1 inhibition, counter-screen for VIM-2 inhibitors | shares compounds with VIM-2 inh | Purified TEM-1, nitrocefin hydrolysis, epi-absorbance fluorescence | inhibition, % at 5.6 µM | 1,300 tested, 3% active | AID 1866;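 active = inhibition above that campaign's mean inhibition plus 3 SD, cut at about 0.46% in these data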;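 note: 0% = TEM-1 with DMSO and 100% = TEM-1 with 100 µM potassium clavulanate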
# Target sequence (P62593 whole entry, looked up): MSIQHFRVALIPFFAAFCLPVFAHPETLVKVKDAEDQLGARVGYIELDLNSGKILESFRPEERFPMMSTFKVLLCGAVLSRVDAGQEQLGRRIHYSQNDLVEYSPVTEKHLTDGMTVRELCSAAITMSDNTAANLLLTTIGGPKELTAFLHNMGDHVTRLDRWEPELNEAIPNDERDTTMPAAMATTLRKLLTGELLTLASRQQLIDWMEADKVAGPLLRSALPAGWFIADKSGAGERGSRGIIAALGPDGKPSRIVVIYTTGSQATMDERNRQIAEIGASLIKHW
# VIM-2 inh conf: confirmation of P. aeruginosa VIM-2 metallo-beta-lactamase inhibitors; shares compounds with VIM-2 inh; purified VIM-2, nitrocefin hydrolysis, epi-absorbance; inhibition, % at 5.6 µM; 1,300 tested, 96% active;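 active = inhibition of the VIM-2 beta-lactamase enzyme above about 11% from the earlier first-round screen, limit read from the data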;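 note: 0% = VIM-2 with DMSO and 100% = buffer wells without enzyme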
# Numbers without * were called inactive; . = not tested or not shown.
SMILES,bovine MsrA act,PKA-R2B activ,IMP-1 inh-1,PKA-R1A act,VIM-2 inh,MsrA inh,IMP-1 inh-2,VIM-2 FRET ctr,TEM-1 inh,VIM-2 inh conf
CCN(CC)C(=O)CSc1nc(O)c(Cc2ccccc2)c(=O)n1-c1ccc(C)cc1,-3.6,2.0,-2.3,5.0,-1.1,-1.2,.,.,.,.
Cc1ccc2oc(=O)c3cc(C(=O)N4CCN(C)CC4)sc3c2c1,-2.3,4.4,-1.1,-6.4,12.7*,2.2,-3.8,3.9,-9.4,19.9*
COc1ccc(-c2nn3c(-c4ccco4)nnc3s2)cc1OC,-2.8,-8.8,0.0,-2.2,53.8*,-1.0,-3.7,-8.9,-11.8,56.1*
Cc1ccc(-c2nn3c(C)nnc3c3ccccc23)cc1S(=O)(=O)N1CCN(CCO)CC1,-1.7,-5.0,-3.3,2.7,61.0*,-0.1,-2.3,-3.2,-2.2,72.8*
Cc1cccn2c(=O)c3cc(C(=O)NC4CCCC4)n(C)c3nc12,-2.0,4.6,-0.9,5.9,14.2*,0.2,-1.8,-3.0,-6.1,21.6*
O=c1c2ccccc2nc2c3ccccc3c(Cl)nn12,.,.,-2.2,.,0.0,.,.,.,.,.
C[C@@H]1CN([C@H](C)CO)C(=O)CCCn2nncc2CO[C@@H]1CN(C)S(=O)(=O)c1ccc(Cl)cc1,-1.5,-2.8,.,2.6,.,0.9,.,.,.,.
COc1ccc(C(=O)NC(C)c2ccccc2)cc1Br (stereo unspecified),-4.3,-7.5,-1.3,4.7,-1.7,-0.7,.,.,.,.
CCOC(=O)c1cnc2ccc(OCC)cc2c1NCc1cccnc1,-0.3,0.1,-2.6,7.9,2.0,-0.1,.,.,.,.
COc1ccc(C2C(C(=O)c3cccs3)=C(O)C(=O)N2c2nncs2)cc1 (stereo unspecified),-1.1,-4.6,-2.4,1.1,5.2,0.8,.,.,.,.
O=C(COc1ccc(F)cc1)N/N=C/c1cccc2cccnc12,-3.4,-5.1,-2.7,7.1,-2.8,0.9,.,.,.,.
CN1CCN(c2ccc(CNC[C@H]3O[C@@H](n4cnc5c(=O)[nH]c(N)nc54)[C@H](O)[C@@H]3O)c(F)c2)CC1,-11.9,.,.,.,.,-0.2,.,.,.,.
COc1ccc2ccccc2c1C(O)c1nccn1C (stereo unspecified),-2.2,9.9,0.5,-3.8,12.6*,0.7,-0.4,-1.6,-1.3,11.2*
Cc1c(N2C(=O)/C(=C/c3cccc4ccccc34)SC2=S)c(=O)n(-c2ccccc2)n1C,-6.0,-3.7,-0.5,5.9,50.4*,1.1,1.0,13.1,-3.8,11.8*
CN1CCN(CC(=O)Nc2cc(N(C)C)nc3ccccc23)CC1,-2.6,-1.3,-2.7,-8.7,18.6*,0.8,-2.8,-2.3,-1.6,38.2*
Cn1c(SCC(=O)Nc2ccc(Cl)cc2F)nnc1-c1ccco1,-2.8,11.7,-2.3,-0.6,-4.4,-1.2,.,.,.,.
COc1cc(Br)c(CC(=O)NC2CC2)cc1OC,-2.7,-3.7,-1.9,-2.4,-0.1,-0.1,.,.,.,.
Cc1cccc(OCC(=O)NCC(=O)N/N=C/c2cc(Br)cc(Br)c2O)c1,-0.8,1.5,0.7,-13.2,-3.4,0.5,.,.,.,.
CN1CCN(c2ccc(NC(=O)c3ccc(-c4ccc(Cl)cc4)o3)cc2)CC1,0.8,-4.4,-1.3,1.4,28.3*,-0.4,-4.0,1.0,-12.2,41.8*
O=C(O)CC/C(=C\c1cc([N+](=O)[O-])ccc1Cl)c1nc2ccccc2s1,-7.5,-6.7,0.9,-6.9,21.3*,0.9,-1.2,48.8*,-0.7,33.6*
Cc1nn2c(NCCCn3ccnc3)cc(C(C)C)nc2c1-c1ccccc1,-3.8,3.9,-1.1,6.9,20.2*,0.1,-3.4,-25.8,-6.0,29.4*
COc1cc(-c2nnc3sc(-c4ccncc4)nn23)cc(OC)c1OC,-3.9,-1.3,.,-4.6,.,0.5,.,.,.,.
Cc1c(OC(C)C(=O)NCCN2CCOCC2)ccc2c(-c3ccccc3)cc(=O)oc12 (stereo unspecified),-3.0,-8.0,-0.6,-2.3,1.2,1.9,.,.,.,.
